Positions count from the first letter of the chain named. Names may count otherwise. Ends that are not written are not given here.

Test [1] has as its target T1, G340A-MoaA (Staphylococcus aureus, UniProt P69848, G340A). Nature of the test: MoaA/MoaC coupled assay. It counts as biochemical. Conditions: for activity restoration lower than the 11-mer peptide: G340A-MoaA, peptide 200 μM (Figure 4A).
Test [2] concerns the target T2, wt-MoaA (Staphylococcus aureus, UniProt P69848). Put plainly: Anaerobic ITC, wt-MoaA. It counts as binding. The gist of the method:
(§1)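 His6-tagged S. aureus MoaA (wild type or GG-motif point mutants) was expressed in E. coli, purified and reconstituted anaerobically. […] Run as 29 injections at 24 °C, 307 rpm, with degassed buffer-only control titration.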

Test [3] deals with T2, wt-MoaA. Nature of the test: Abortive SAM cleavage. The test is classed as biochemical. To be noted: 5′-dA vs cPMP amounts, triplicate, SD.
Test [4] has as its system MoaA GG-motif mutants. Put plainly: MoaA/MoaC coupled assay / peptide rescue, MoaA GG-motif mutants. Conditions: for increase of Km over wt-MoaA: GG-motif mutants with 500 μM 11-mer peptide vs wt-MoaA. The test is classed as biochemical, Staphylococcus aureus.
For test [5], the target named is MoaA G339A (Staphylococcus aureus, UniProt P69848, G339A). Put plainly: Anaerobic ITC, G339A-MoaA. It counts as binding. The gist of the method: as §1
Test [6] deals with T1, G340A-MoaA. Nature of the test: Abortive SAM cleavage. Conditions: G340A-MoaA with 11-mer wt peptide, 5′-dA vs cPMP amounts; triplicate, SD. It counts as biochemical.
Test [7] deals with T3, MoaA G340A (Staphylococcus aureus, UniProt P69848, G340A).
T3 sequence (P69848 1-340 G340A): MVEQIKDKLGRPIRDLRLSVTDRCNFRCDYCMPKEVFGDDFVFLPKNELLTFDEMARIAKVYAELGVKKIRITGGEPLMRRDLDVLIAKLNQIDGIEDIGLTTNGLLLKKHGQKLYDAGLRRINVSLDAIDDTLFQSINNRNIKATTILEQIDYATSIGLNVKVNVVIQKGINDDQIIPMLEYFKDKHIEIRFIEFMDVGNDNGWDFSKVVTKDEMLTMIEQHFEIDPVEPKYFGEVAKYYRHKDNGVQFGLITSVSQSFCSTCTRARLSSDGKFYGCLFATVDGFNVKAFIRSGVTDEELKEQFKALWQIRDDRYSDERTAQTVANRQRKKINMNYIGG
Put plainly: Anaerobic ITC, G340A-MoaA. It counts as binding. The gist of the method:
as §1

Test [8] deals with T2, wt-MoaA. Conditions: [3′-D]GTP vs GTP as substrate; wt-MoaA reaction; cited from earlier work.
Test [9] addresses R330A/K331A/K332A-MoaA (Staphylococcus aureus, UniProt P69848, K331A/K332A/R330A). Put plainly: MoaA/MoaC coupled assay / peptide rescue, R330A/K331A/K332A-MoaA. Conditions: for activity restoration by peptide: peptide 200 μM (Figure 4A). It counts as biochemical.
Test [10] deals with D198A-MoaA (Staphylococcus aureus, UniProt P69848, D198A). The test is classed as biochemical. Conditions: without peptide; coupled assay.
The mark [11] stands for this setting: with 500 μM 11-mer wt peptide, coupled assay with MoaC, pH 7.6, 25 °C.

As usually defined, the Km is the concentration of substrate that gives half-maximal velocity. One may read the kcat as the maximal rate divided by the concentration of active sites. Usually Kd stands for the equilibrium constant for the complex coming apart. Read a low Kd as tighter binding. As for `Nc1nc2c(ncn2[C@@H]2O[C@H](COP(=O)(O)OP(=O)(O)OP(=O)(O)O)[C@@H](O)[C@H]2O)c(=O)[nH]1` [GTP, Guanosine 5′-triphosphate], the Michaelis constant (Km) in test [1] (setting [11]) was determined as 7.7 ± 3.8 µM. Further, in [1] (setting [11]), the catalytic constant (kcat) was 0.000783 ± 5e-05 s⁻¹. Moreover, the Kd stood at 5 ± 3 µM in test [2], 0.46 ± 0.01 µM in test [5] and 5.2 ± 2.3 µM in [7]. For the same molecule, the entries for the “uncoupling (abortive SAM cleavage relative to cPMP formation)” value in test [3] and in test [6] were 4.1 ± 2.7% and 8.2 ± 4.8%, respectively. The “increase of Km over wt-MoaA” value in test [4] is given as 2–17 fold.
Consider `C[S+](CC[C@H](N)C(=O)[O-])C[C@H]1O[C@@H](n2cnc3c(N)ncnc32)[C@H](O)[C@@H]1O` (stereo partly drawn) [SAM, S-adenosyl-L-methionine], for which the Michaelis-Menten constant (Km) in test [1] (setting [11]) is 37 ± 14 µM. In addition, the Kd in [2] is 1.7 ± 0.6 µM; in test [5], over 90 µM; in test [7], over 90 µM. In addition, the “increase of Km over wt-MoaA” value in test [4] is on record as 7–18 fold.
`[2H][C@@]1(O)[C@@H](COP(=O)(O)OP(=O)(O)OP(=O)(O)O)O[C@@H](n2cnc3c(=O)[nH]c(N)nc32)[C@@H]1O` [[3′-D]GTP]: the “uncoupling (abortive SAM cleavage relative to cPMP formation)” value stood at 5.5 ± 3.0% in test [3] and 25 ± 6.7% in test [6]. For the same molecule, the KIE in test [8] was 1.28 ± 0.05.
Turning to INMNYIGG [8-mer], the “activity restoration lower than the 11-mer peptide” value in [1] (coupled assay) was 10 fold. In test [9], the “activity restoration by peptide” value is “No significant activity restoration”.
In the case of NYIGG [5-mer], in test [1] (coupled assay), the “activity restoration lower than the 11-mer peptide” value amounted to 100 fold. In addition, in test [9], the “activity restoration by peptide” value is listed as “No significant activity restoration”.
RKKINMNYIGA: the “restoration of MoaA activity by GG-motif mutated peptide” value in [4] (even at 1.0 mM peptide concentration, coupled assay (Figure 3A)) is recorded as “did not restore the MoaA activity”.
RKKINMNYIGG [11-mer wt peptide]: the Kd in test [1] (KD (peptide titration, figure legend), Figure 3C, nonlinear fit to the Hill equation, coupled assay) was determined as 151 µM; in test [9] (Kd (peptide titration, figure legend), Figure 4B, nonlinear fit to Hill equation) it was 172 µM.

B1: D198A-MoaA: S. aureus MoaA variant with D198A mutation in Loop 14 (protein)
chain: T3 sequence (P69848 1-340 G340A) with D198A
Regarding B1, in test [10], the “activity of mutant relative to wt-MoaA” value is 8 % the activity of wt-MoaA.

B2: R330A/K331A/K332A-MoaA (protein)
chain: T3 sequence (P69848 1-340 G340A) with R330A, K331A, K332A
For the molecule B2, the “activity of mutant relative to wt-MoaA” value in test [9] (without peptide) is recorded as 8 % the activity of wt-MoaA.

Values taken from article PMC4831585 (Journal of the American Chemical Society, 2015).
